Consider one compound from ChEMBL document CHEMBL3525900, “Pharmacokinetics, distribution, and metabolism of [14C]sunitinib in rats, monkeys, and humans” (Drug Metab Dispos, 2012).

Series [1] can be described thus: Drug concentration in male Lister Hooded pigmented rat brown fat assessed as radioactivity per gram of tissue at 20 mg/kg administered as single dose via gastric gavage measured after 168 hrs by autoradiographic analysis. Type of series: ADME, organism-based, Brown adipose tissue. Set-up: dose 20 mg/kg, dosed compound name [14C]Sunitinib. The conditions noted are these: in vivo, po.

The test system of series [2] is Large intestine. Nature of the series: Drug concentration in female albino rat large intestine assessed as radioactivity per gram of tissue at 20 mg/kg administered as single dose via gastric gavage measured after 3 hrs by autoradiographic analysis. It counts as ADME, organism-based. Set-up: dose 20 mg/kg, dosed compound name [14C]Sunitinib. The conditions noted are these: in vivo, po. An outline of the steps:
(§1)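 Sprague Dawley albino rats, ca 7-8 weeks old, dosed once by gastric gavage with [14C]sunitinib L-malate (15 mg freebase/kg, 100 µCi/kg). One male and one female killed by CO2 at 3, 6, 24, 72 and 168 h. Carcasses frozen in solid CO2/hexane, embedded and cut into 30 µm sagittal sections, then freeze-dried. Radioactivity quantified by whole-body autoradiography against standards by regression, background subtracted.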

The test system of series [3] is Small intestine. Nature of the series: Drug concentration in female albino rat small intestine assessed as radioactivity per gram of tissue at 20 mg/kg administered as single dose via gastric gavage measured after 3 hrs by autoradiographic analysis. It counts as ADME, organism-based. Also on record: dose 20 mg/kg, dosed compound name [14C]Sunitinib. The settings on record: in vivo, po.

For series [4], the system named is Stomach. Nature of the series: Drug concentration in female albino rat stomach assessed as radioactivity per gram of tissue at 20 mg/kg administered as single dose via gastric gavage measured after 24 hrs by autoradiographic analysis. Also on record: dose 20 mg/kg, dosed compound name [14C]Sunitinib. Type of series: ADME, organism-based. The conditions noted are these: in vivo, po.

Series [5] has as its system Large intestine. As to the kind of experiment: Drug concentration in male albino rat large intestine assessed as radioactivity per gram of tissue at 20 mg/kg administered as single dose via gastric gavage measured after 24 hrs by autoradiographic analysis. It counts as ADME, organism-based. Also on record: dose 20 mg/kg, dosed compound name [14C]Sunitinib. The settings on record: in vivo, po.

For series [6], the system named is Cynomolgus monkey. As to the kind of experiment: AUC (0 to infinity) as total radioactivity in female cynomolgus monkey plasma at 6 mg/kg, po administered as single dose by LC/MS/MS analysis. Type of series: ADME, organism-based, Macaca fascicularis. Also on record: time infinity, dose 6 mg/kg, dosed compound name [14C]Sunitinib, route oral. The settings on record: in vivo. An outline of the steps:
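Cynomolgus monkeys of both sexes received one oral gavage of [14C]sunitinib L-malate at 6 mg/kg (37 µCi/kg). Femoral-vein blood was taken into heparin from 0.5 to 336 h. Plasma was kept cold and protected from light, then stored at -80 °C. Total radioactivity was by scintillation counting and sunitinib by methanol-extraction LC-MS-MS. Cmax was from raw data, t½ from the log-linear terminal slope, AUC(0-∞) by linear trapezoidal rule.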

In series [7] the test system is Pancreas. Nature of the series: Drug concentration in male Lister Hooded pigmented rat pancreas assessed as radioactivity per gram of tissue at 20 mg/kg administered as single dose via gastric gavage measured after 24 hrs by autoradiographic analysis. It counts as ADME, organism-based. Also on record: dose 20 mg/kg, dosed compound name [14C]Sunitinib. The settings on record: in vivo, po.

In series [8] the test system is Zone of skin. As to the kind of experiment: Drug concentration in male Lister Hooded pigmented rat abdomen skin assessed as radioactivity per gram of tissue at 20 mg/kg administered as single dose via gastric gavage measured after 72 hrs by autoradiographic analysis. It counts as ADME, organism-based. Set-up: dose 20 mg/kg, dosed compound name [14C]Sunitinib. The conditions noted are these: in vivo, po.

In series [9] the test system is Rattus norvegicus. As to the kind of experiment: Cmax as total radioactivity in female Sprague-Dawley rat plasma at 15 mg/kg, po administered as single dose by LC/MS/MS analysis. It counts as ADME, organism-based. Also on record: dose 15 mg/kg, dosed compound name [14C]Sunitinib, route oral. The conditions noted are these: in vivo. In a few lines:
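Single dose of [14C]sunitinib L-malate as free base, 50 µCi/kg. IV dose was 5 mg/kg by tail vein in 5 females. Oral dose was 15 mg/kg by gavage in 3 females and 3 males. Total radioactivity was by scintillation counting. […] Cmax was read from raw data, t½ by log-linear regression, AUC by linear trapezoidal rule.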

The nature of series [10]: Drug recovery in urine of female cynomolgus monkey at 6 mg/kg, po administered as single dose during 0 to 336 hrs by liquid scintillation counting. It counts as ADME, organism-based, Macaca fascicularis. The conditions noted are these: in vivo. Also on record: dose 6 mg/kg, dosed compound name [14C]Sunitinib, route oral.
Series [11] is described as follows: Drug concentration in female albino rat preputial gland assessed as radioactivity per gram of tissue at 20 mg/kg administered as single dose via gastric gavage measured after 24 hrs by autoradiographic analysis. Type of series: ADME, organism-based. Set-up: dose 20 mg/kg, dosed compound name [14C]Sunitinib. The settings on record: in vivo, po. An outline of the steps:
as §1

The nature of series [12]: Drug concentration in female albino rat bladder assessed as radioactivity per gram of tissue at 20 mg/kg administered as single dose via gastric gavage measured after 3 hrs by autoradiographic analysis. Type of series: ADME, organism-based, Urinary bladder. Also on record: dose 20 mg/kg, dosed compound name [14C]Sunitinib. The settings on record: in vivo, po. In a few lines: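 Sprague Dawley (albino) rats, ca 7-8 weeks old, received a single gastric-gavage dose of [14C]sunitinib L-malate at 20 mg/kg (15 mg freebase/kg, 100 µCi/kg). One animal per sex killed by CO2 at 3, 6, 24, 72 and 168 h, then frozen in CO2/hexane. 30 µm sagittal sections were cut and freeze-dried. Radioactivity per gram quantified by whole-body autoradiography using regression against standards. LOQ 0.04–0.06 µg freebase equiv/g.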

In series [13] the test system is Liver. Nature of the series: Drug concentration in male albino rat liver assessed as radioactivity per gram of tissue at 20 mg/kg administered as single dose via gastric gavage measured after 24 hrs by autoradiographic analysis. It counts as ADME, organism-based. Set-up: dose 20 mg/kg, dosed compound name [14C]Sunitinib. The settings on record: in vivo, po.
Series [14] has as its system Kidney. Nature of the series: Drug concentration in male albino rat kidney assessed as radioactivity per gram of tissue at 20 mg/kg administered as single dose via gastric gavage measured after 3 hrs by autoradiographic analysis. It counts as ADME, organism-based. Also on record: dose 20 mg/kg, dosed compound name [14C]Sunitinib. The settings on record: in vivo, po.

Series [15] has as its system Kidney. Nature of the series: Drug concentration in male Lister Hooded pigmented rat kidney assessed as radioactivity per gram of tissue at 20 mg/kg administered as single dose via gastric gavage measured after 168 hrs by autoradiographic analysis. Type of series: ADME, organism-based. Also on record: dose 20 mg/kg, dosed compound name [14C]Sunitinib. The conditions noted are these: in vivo, po.

Series [16] concerns Zone of skin. Nature of the series: Drug concentration in female Lister Hooded pigmented rat abdomen skin assessed as radioactivity per gram of tissue at 20 mg/kg administered as single dose via gastric gavage measured after 168 hrs by autoradiographic analysis. It counts as ADME, organism-based. The conditions noted are these: in vivo, po. Set-up: dose 20 mg/kg, dosed compound name [14C]Sunitinib. An outline of the steps:
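Pigmented Lister Hooded rats, 7-8 weeks old, received [14C]sunitinib L-malate by gavage at 20 mg/kg (15 mg freebase/kg, 100 µCi/kg). One rat per sex was killed by CO2 at each of 24, 72, 168 and 336 h. Carcasses were frozen in solid CO2/hexane and cut into 30 µm sagittal sections, then freeze-dried. Tissue radioactivity was quantified by whole-body autoradiography calibrated against standards by regression (LOQ 0.04–0.06 µg eq/g).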

The test system of series [17] is Spinal cord. Nature of the series: Drug concentration in male Lister Hooded pigmented rat spinal cord assessed as radioactivity per gram of tissue at 20 mg/kg administered as single dose via gastric gavage measured after 168 hrs by autoradiographic analysis. Type of series: ADME, organism-based. The settings on record: in vivo, po. Set-up: dose 20 mg/kg, dosed compound name [14C]Sunitinib.

The nature of series [18]: Drug concentration in female Lister Hooded pigmented rat thyroid gland assessed as radioactivity per gram of tissue at 20 mg/kg administered as single dose via gastric gavage measured after 24 hrs by autoradiographic analysis. It counts as ADME, organism-based. Also on record: dose 20 mg/kg, dosed compound name [14C]Sunitinib. The settings on record: in vivo, po. An outline of the steps:
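Lister Hooded (pigmented) rats, ca 7-8 weeks old, acclimated 7 days, given [14C]sunitinib L-malate by gastric gavage at 20 mg/kg (15 mg freebase/kg, 100 µCi/kg). One male and one female killed by CO2 at 24, 72, 168 and 336 h. Carcasses frozen in solid CO2/hexane and embedded in frozen cellulose. 30 µm sagittal cryosections were freeze-dried. Tissue radioactivity measured by quantitative whole-body autoradiography against calibration standards, with background subtracted.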

Series [19] can be described thus: Drug concentration in male Lister Hooded pigmented rat pituitary gland assessed as radioactivity per gram of tissue at 20 mg/kg administered as single dose via gastric gavage measured after 168 hrs by autoradiographic analysis. The conditions noted are these: in vivo, po. Also on record: dose 20 mg/kg, dosed compound name [14C]Sunitinib. It counts as ADME, organism-based.

Series [20] relates to Ovary. Nature of the series: Drug concentration in female albino rat ovary assessed as radioactivity per gram of tissue at 20 mg/kg administered as single dose via gastric gavage measured after 6 hrs by autoradiographic analysis. The settings on record: in vivo, po. Also on record: dose 20 mg/kg, dosed compound name [14C]Sunitinib. Type of series: ADME, organism-based, Female gonad. In a few lines:
as §1

The subject of series [21] is Liver. As to the kind of experiment: Drug concentration in female albino rat liver assessed as radioactivity per gram of tissue at 20 mg/kg administered as single dose via gastric gavage measured after 6 hrs by autoradiographic analysis. Type of series: ADME, organism-based. Set-up: dose 20 mg/kg, dosed compound name [14C]Sunitinib. The settings on record: in vivo, po. An outline of the steps:
as §1

For series [22], the system named is Cynomolgus monkey. Nature of the series: Tmax as total radioactivity in female cynomolgus monkey plasma at 6 mg/kg, po administered as single dose by LC/MS/MS analysis. Set-up: dose 6 mg/kg, dosed compound name [14C]Sunitinib, route oral. The settings on record: in vivo. Type of series: ADME, organism-based, Macaca fascicularis.
The nature of series [23]: Drug concentration in male albino rat lymph node assessed as radioactivity per gram of tissue at 20 mg/kg administered as single dose via gastric gavage measured after 3 hrs by autoradiographic analysis. Type of series: ADME, organism-based. Set-up: dose 20 mg/kg, dosed compound name [14C]Sunitinib. The conditions noted are these: in vivo, po.
Series [24] has as its system Blood. Nature of the series: Drug concentration in male albino rat blood assessed as radioactivity per gram of tissue at 20 mg/kg administered as single dose via gastric gavage measured after 24 hrs by autoradiographic analysis. The conditions noted are these: in vivo, po. It counts as ADME, organism-based. Also on record: dose 20 mg/kg, dosed compound name [14C]Sunitinib.

The term Tmax denotes the time from dosing to the highest level. For the compound `CCN(CC)CCNC(=O)c1c(C)[nH]c(/[14CH]=C2\C(=O)Nc3ccc(F)cc32)c1C.O=C(O)C[C@H](O)C(=O)O`, the Radiolabel recovery is listed as 0.06 ugequiv in [1]; 7 ugequiv in series [2]; 14.16 ugequiv in series [3]; 1.21 ugequiv in series [4]; 1.5 ugequiv in [5]; 1.23 ugequiv in series [7]. Also, the Radiolabel recovery in [8] is given as 0.64 ugequiv; in [10] it was 6.1%; in series [11], 5.79 ugequiv; in [12] it was 3.73 ugequiv; in series [13], 1.7 ugequiv; in [14], 13.24 ugequiv. Moreover, the Radiolabel recovery in series [15] is 0.06 ugequiv; in series [16], 0.17 ugequiv; in series [17] it was 0.06 ugequiv; in series [18], 0.64 ugequiv; in series [19] it was 81.06 ugequiv; in [20], 11.63 ugequiv. For the same compound, the Radiolabel recovery was determined as 15.16 ugequiv in [21], 8.86 ugequiv in series [23] and 0.07 ugequiv in series [24]. The AUC in [6] is given as 5692 ng.Eq.hr/ml. The Cmax in [9] turned out to be 2926 ngequiv/ml. The time of peak concentration (Tmax) in series [22] was determined as 4 h.
